Results pooled from the literature.
Compare with care: the assays were run in different laboratories.
Route: oral

CCc1ccc(Cc2cc([C@@H]3O[C@H](CO)[C@@H](O)[C@H](O)[C@H]3O)cc3c2CCC3)cc1 — bioavailability (male C57BL/6 mouse, plasma; 3 mg/kg): > 100%
CC(C)(C)c1cc(NC(=O)Nc2ccc(Oc3ccnc4[nH]c(=O)cnc34)cc2F)n(-c2ccccc2)n1 — bioavailability (BALB/c mouse, plasma; 10 mg/kg): 54%
N#Cc1ccc(/C=C/c2nc3ccccc3c(=O)n2-c2cccc(C(=O)O)c2)cc1 — bioavailability (mouse, plasma; 10 mg/kg, single dose): 50%
COc1nc2[nH]c(C(F)(F)F)nc2nc1Nc1ccc(OC(F)(F)F)cc1F — bioavailability (C57BL/6 mouse, plasma; 10 mg/kg): 21%
COc1ccc2nccc(N3CCc4c(cc(Cn5ccnc5)cc4-c4cn(C)nc4C(F)(F)F)C3=O)c2c1 — bioavailability (male CD-1 mouse, plasma; 10 mg/kg): 34%
COc1cc(N2CCN(C)CC2)ccc1Nc1ncc2c(n1)N(C)c1ccccc1C(=O)N2CC(F)(F)F — bioavailability (male Swiss mouse, plasma; 10 mg/kg): 81%
CCc1cc(C(=O)NC)c2nccc(N3CCc4c(cc(Cn5ccnc5)cc4-c4cn(C)nc4C(F)(F)F)C3=O)c2c1 — bioavailability (male CD-1 mouse, plasma; 150 mg/kg): 252%
COc1cc2ccccc2cc1C(=O)NC(=S)Nc1ccc(-c2nc3ccccc3[nH]2)cc1 — bioavailability (mouse, plasma; 5 mg/kg): < 1%
OC[C@H]1O[C@@H](c2ccc(Cl)c(Cc3ccc(O[C@H]4CCOC4)cc3)c2)[C@H](O)[C@@H](O)[C@@H]1O — bioavailability (CD-1 mouse, plasma; 10 mg/kg): 25.6%
C=CC(=O)N1CC2CC(n3nc(-c4ccc(C(=O)Nc5ccccn5)cc4)c4c(N)ncnc43)CC2C1 (stereo not drawn) — bioavailability (male BALB/c mouse, plasma; 3 mg/kg): 47%
O=C(CC1Cc2ccccc2C1)N[C@H](CN1CCCC1)[C@H](O)c1ccc(OC(F)(F)F)cc1 — bioavailability (CD-1 mouse, plasma; 10 mg/kg): 34%
Nc1ncc(-c2ccncc2)nc1Nc1ccc2[nH]ccc2c1 — bioavailability (male C57BL/6 mouse, plasma; 30 mg/kg): 89%
N[C@@H](CSSC[C@H](N)C(=O)O)C(=O)O — bioavailability (Kunming mouse, plasma; 100 mg/kg): 25.6%
O=C(NCCN1CCCC1)c1cc(-c2ccc(CN3CCOCC3)cc2)nc2ccc(F)cc12 — bioavailability (female NMRI mouse, blood; 3 mg/kg): 74%
CCc1cc(OC)c2nccc(N3CCc4c(cc(Cn5ccnc5)cc4-c4cn(C)nc4C(F)(F)F)C3=O)c2c1 — bioavailability (male CD-1 mouse, plasma; 150 mg/kg): 135%
C=CC(=O)Nc1cccc(Nc2nc(Nc3ccc(N4CCN(C(C)=O)CC4)cc3OC)ncc2C(F)(F)F)c1 — bioavailability (female mouse, plasma; 20 mg/kg): 65%
NC[C@@H]1O[C@H](O[C@H]2[C@@H](O)[C@H](O[C@@H]3[C@@H](O)[C@H](N)C[C@H](N)[C@H]3O[C@H]3O[C@H](CO)[C@@H](O)[C@H](O)[C@H]3N)O[C@@H]2CO)[C@H](N)[C@@H](O)[C@@H]1O — bioavailability (male BALB/c mouse, plasma; 500 mg/kg): 0.3%
O=C(Nc1nccs1)C(c1cc(F)ccc1O)N1Cc2ccccc2C1=O (stereo not drawn) — bioavailability (mouse, plasma; 20 mg/kg): 26%
